Results taken from ChEMBL document CHEMBL2396655, “Design, synthesis, and biological evaluation of (E)-N-aryl-2-arylethenesulfonamide analogues as potent and orally bioavailable microtubule-targeted anticancer agents” (J Med Chem, 2013).
Activity calls are given as the source filed them. The rule behind the calls is not given here.

Key:
Tubulin (Sus scrofa) = Tubulin (Sus scrofa) (UniProt P02554+P02550); test: Competitive binding affinity to pig brain tubulin vinblastine binding site at 0.1 to 100 uM after 1 hr by mass spectrophotometric analysis in presence of vinblastine
How it was run: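 Porcine brain tubulin (1.0 mg/mL) in PIPES 80 mM, MgCl₂ 2 mM, EGTA 0.5 mM, pH 6.9, at 37 °C. […] Competitor was 0.1–100 μM for 1 h. Unbound ligand in the 30 kDa ultrafiltrate was measured by MS. Runs were in triplicate; IC50 came from a Hill fit.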

Mus musculus [1] = test: Clearance in ICR mouse at 5 mg/kg, iv by LC-MS/MS analysis; format: ADME, organism-based; parameters: dose 5 mg/kg, route intravenous; details: in vivo
How it was run: (§1)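 Male ICR mice, 6–8 weeks old, N=3 per group. Single 5 mg/kg dose in NMP:PEG300:water (1:4:5 v/v), given as IV bolus or oral gavage. Serial arterial blood was drawn through a carotid cannula at 2–360 min. Plasma was protein-precipitated with acetonitrile containing internal standard and assayed by LC/MS/MS. Parameters were derived by noncompartmental analysis.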

MDCK = test: Apparent permeability from apical to basolateral side in MDCK cells expressing MDR-1 at 10 uM after 90 mins by LC-MS/MS analysis; format: ADME, cell-based, Canis lupus familiaris; details: dog, 1.5 h
How it was run: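 MDCK-MDR1 (Pgp-expressing) monolayers were used 3–4 days post-seeding, only if TEER exceeded 1000 Ω·cm² before and after the run. Compound starting concentration was 10 μM. Transport was measured A→B and B→A over 90 min and quantified by LC/MS/MS. Apparent permeabilities gave the efflux ratio.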

[2] = Growth inhibition of multidrug-resistant human MES-SA/Dx5 cells; format: functional
Mus musculus [3] = test: AUC in ICR mouse at 5 mg/kg, po by LC-MS/MS analysis; format: ADME, organism-based, Plasma; parameters: dose 5 mg/kg, route oral; details: in vivo; how it was run: as §1
DU-145 = test: Mitotoic arrest in human DU145 cells assessed as complete loss of coordination in mitotic spindle assembly at 25 nM after 24 hrs by FITC and propidium iodide staining-based confocal laser microscopic analysis; format: functional, cell-based
How it was run: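 DU145 cells grown on glass coverslips, exposed to 0.025 μM for 24 h, fixed in 4% paraformaldehyde, permeabilized in PBS with 10% FBS/0.1% Triton X-100, stained with FITC-conjugated anti-α-tubulin (DM1A, 1 h, 37 °C) and propidium iodide (1 μg/mL, 5 min), then imaged by confocal microscopy (60× objective, XYZ-sectioning); DMSO-treated cells as vehicle.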

Tubulin (Homo sapiens) = Tubulin (Homo sapiens) (UniProt P68371+Q9H4B7+P0DPH7+P68366+Q13509+Q71U36+P04350+Q3ZCM7+P07437+P68363+Q9BQE3+Q6PEY2+Q13885+Q9BVA1+Q9BUF5); test: Inhibition of tubulin polymerization in human DU145 cells after 24 hrs by Western blotting analysis; format: cell-based; details: DU-145
BT-474 = test: Cytotoxicity against human BT474 cells after 96 hrs by trypan blue exclusion assay; format: functional; details: BT-474, 96 h
How it was run: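 Cells were grown in DMEM or RPMI with 10% FBS and plated at 2.5×10⁴ cells/well in 12-well dishes. Compounds were added 24 h later at various concentrations. After 96 h, viable cells were counted by trypan blue exclusion from duplicate wells. Results are the mean of two independent experiments.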

[4] = Cytotoxicity against human HepG2 cells after 4 hrs by Alamar Blue assay; format: cell-based; details: read-out: LD50

## COc1cc(OC)c(/C=C/S(=O)(=O)Nc2ccc(OC)c(N)c2)c(OC)c1
Tubulin (Sus scrofa)
  Activity: inactive
Mus musculus [1]
  CL: 41.3 mL/min/kg
MDCK
  Papp: 9.1 ×10⁻⁶ cm/s
[2]
  GI50: 0.01 µM
Mus musculus [3]
  AUC: 700 ng·h/mL
DU-145
  Activity: Active
Tubulin (Homo sapiens)
  inhibition: Dose-dependent effect
BT-474
  GI50: 0.01 µM
[4]
  CC50 at 4 h: > 1000 µM
